Screening results deposited in PubChem by several laboratories.
DDE Tn6 FP inh: disrupts Tn6 cyclic peptide binding to fibrin D-Dimer-E complex. Fibrin DD(E) TRITC-Tn6 fluorescence polarization displacement. P02675. inhibition, % at 8.3 µM. actives 0.21% (n = 370,000);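 active means inhibition above a per-campaign cutoff: mean of compounds within control limits plus 3 SD, cut at about 15% in these data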
Tn7 DDE FP: DD(E)-Tn7 binding inhibition, primary FP screen; actives 0.13% (n = 370,000); inhibition, % at 8.3 µM; P02675; FP displacement of FITC-Tn7 peptide from fibrin DD(E); 0% = median of compound wells per plate; AID 720508;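 active means inhibition above the mean of compounds falling within the control limits plus 3 SD of them, cut at about 14% in these data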
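Also added: labelled Tn7 tracer, 0.1 µM; Assay system: human fibrin DD(E) protein; Amount: 2 µM fibrin DD(E); Schedule: 10 min compound pre-incubation, 3 h probe incubation at room temperature; Repeats: one replicate per compound; Read-out basis: percent inhibition; Measured by: fluorescence polarization of the labelled Tn7 tracer.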
aDG glyco act: alpha-DG glycosylation activation; Pro5-aDG cells, alpha-DG glycosylation AlphaScreen (IIH6); 0% Pro5, 100% B10-LARGE cell signal; activation, % at 10 µM; actives 0.22% (n = 360,000);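 active means activation of at least 8% versus controls, or a plate z-score of at least 8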;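 further: Pro5 are CHO cells carrying HIG-tagged alpha-DG that lacks glycosylation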
NRP1-CendR mod: NRP-1/CendR interaction modulation; O14786; FAM-RPARPAR peptide binding to NRP-1, fluorescence polarization; inhibition, % at 25 µM; actives 0.85% (n = 360,000);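 active means inhibition or corrected inhibition above about 18%, plus a signal ratio from 0.5 to 1.5, limit read from the data, passing the limit was not always enough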
Tn7 DDE conf: DD(E)-Tn7 binding inhibition, FP confirmation. shares compounds with Tn7 DDE FP. FP displacement of TRITC-Tn7 peptide from DD(E); 0% set at plate's compound-well median. inhibition, % at 8.3 µM. actives 5% (n = 460);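 active means inhibition above the campaign cutoff, the mean of compounds within control limits plus 3 SD, cut at about 14% in these data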;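 further: displacers lower polarization since freed probe rises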
Tn7 DDE ctr: counter-screen hit for Tn7 peptide-fibrin DD(E) binding disruption. shares compounds with Tn7 DDE FP. TRITC-Tn7 probe displacement, fluorescence polarization. inhibition, % at 8.3 µM. actives 3% (n = 460);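 active means inhibition above the cutoff, the mean of compounds lying between the control bounds plus 3 SD of those compounds, cut at about 17% in these data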
Hits are given with their value; 0 = inactive; - = no result shown. The list is not random: actives were taken first. Their share in the collection is about 1.3%.

SMILES	DDE Tn6 FP inh	Tn7 DDE FP	aDG glyco act	NRP1-CendR mod	Tn7 DDE conf	Tn7 DDE ctr
COc1cccc(NC(=O)C(c2ccccc2)N2CCN(CC(=O)N3CCOCC3)CC2)c1 (configuration not stated)	0	15	0	0	0	0
CC(C)C[C@H]1CN=C(N(C)C)N1CCCCc1ccccc1	0	0	0	0	-	-
CCOC(=O)C1CCN(C(=O)c2ccc(Cl)c(S(=O)(=O)N3CCOCC3)c2)CC1	0	0	0	0	-	-
CN(C)S(=O)(=O)N1CCC(Oc2ccc(C(=O)NCc3cnn(C)c3)cc2)CC1	0	14	0	0	0	0
CC(=O)OC12CCCN(C1)/C(=C/c1cccc(Cl)c1)C2 (configuration not stated)	0	0	-	-	-	-
COc1cc([N+](=O)[O-])ccc1NC(=S)NNC(=O)CCC(=O)Nc1ccccc1Cl	0	15	0	0	0	0
O=C(N/C(C(=O)N1CCOCC1)=C(\Sc1ncccn1)c1ccccc1)c1ccccc1	0	15	0	0	0	0
CC(C)(C)c1cccc(P(=O)(c2ccccc2)c2ccccc2)c1O	0	0	0	0	-	-
CC/S(=N\S(=O)(=O)c1ccc(C)cc1)c1ccccc1 (configuration not stated)	0	0	0	0	-	-
CCC(C)(C)NC(=O)C(c1ccccn1)N(C(=O)c1csnn1)C1CCCCC1 (configuration not stated)	0	14.2	0	0	0	0
CC(C)(C)NC(=O)NC(=O)COC(=O)c1ccc(OC(F)(F)F)cc1	0	14	0	0	0	0
COc1cccc(-c2cnc(C(O)c3cccc(F)c3)[nH]2)c1 (configuration not stated)	0	0	0	0	-	-
COc1ccc(OC)c(NC(=O)c2ccc(-c3cccs3)cc2)c1	0	15	0	0	0	0
CCC1(c2ccccc2)NC(=O)N(CC(=O)Nc2ccc(OC)nc2)C1=O (configuration not stated)	0	22	0	0	0	0
COC(=O)c1ccc(C2NC(=O)CCC2[N+](=O)[O-])cc1 (configuration not stated)	0	14	0	0	0	0
COc1ccc(-n2nnnc2CNC(=O)C2CC(=O)N(c3ccc(F)cc3)C2)cc1 (configuration not stated)	0	14	0	0	0	0
Cc1[nH]c(=O)[nH]c(=O)c1CCSSCCc1c(C)[nH]c(=O)[nH]c1=O	0	0	-	-	-	-
COC1=C[C@H](C(=O)NCc2ccc(Br)cc2)C(C)C(c2ccccc2)CC1=O (some centres not stated)	0	0	-	-	-	-
COc1ccccc1N1CCN(CC(=O)c2c(C)[nH]c3ccccc23)CC1	0	16	0	0	0	0
O=C(N/N=C\c1ccccc1)c1ccccc1-n1cccc1	0	0	0	0	-	-
O=C(NCCCC1CCCC1)C1CCC(=O)N(Cc2ccc(Cl)cc2)C1 (configuration not stated)	0	14	0	0	0	0
Cc1ccc(C(NC(=O)N2CCCCC2)=C(Cl)Cl)cc1F	0	15.3	0	0	0	0
C=CCNC(=O)CN(CCc1ccccc1)S(=O)(=O)c1ccccc1	0	16	0	0	0	0
COc1ccc(N=Nc2nc3cc(Br)c(Br)cc3n2C)c(OC)c1	0	27.6	0	0	0	0
O=C1CCCc2cc3c(cc21)CC1(C3)Cc2cc3c(cc2C1)C(=O)CCC3	0	14	0	0	0	0
SMILES	DDE Tn6 FP inh	Tn7 DDE FP	aDG glyco act	NRP1-CendR mod	Tn7 DDE conf	Tn7 DDE ctr
CCn1c2ccccc2c2cc(NC(=O)COC(=O)c3cc(F)ccc3C)ccc21	0	0	-	-	-	-
O=C1C=C(Nc2cccnc2)c2ccccc2C1=O	0	0	0	0	-	-
Cc1ccccc1N1CCN(C2CCCN(C(=O)CCN3CCCCC3=O)C2)CC1 (configuration not stated)	0	0	0	0	-	-
CC(C)CN(CC(C)C)C(=O)c1ccc2c(c1)NC(=O)C(C)(C)O2	0	0	-	-	-	-
COC(=O)C1=C(C)N(Cc2ccccc2C(F)(F)F)C(=NCc2ccccc2C(F)(F)F)NC1c1cccc(C(F)(F)F)c1 (configuration not stated)	0	0	-	-	-	-
O=C(NCc1nnnn1-c1ccc(Cl)cc1)C1CC(=O)N(c2ccc(F)cc2)C1 (configuration not stated)	0	0	0	0	-	-
